In publication PMC4066744 (Nucleic Acids Research, 2014):

Legend:
[1] = biological target: KIX domain of CBP/p300 (mouse CBP 586–672) (Mus musculus, UniProt P45481); assay type: binding; details: for decrease in affinity for the KIX domain relative to native E2A AD2–1: mutant peptide versus wild-type E2A AD2–1, fluorescence anisotropy titration
Outline: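 Mouse CBP KIX (586–672), E. coli BL21(DE3)-expressed, purified, with final size exclusion in 20 mM MES pH 6.0, 1 mM β-mercaptoethanol (same buffer for titration). KIX spiked with 100 nM FITC-peptide titrated into that peptide. Ex 492/em 523 nm; three readings per injection averaged. Kd from quadratic one-site fit plus linear non-specific term. Mutant-peptide series run in triplicate; mean ± standard error.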

[2] = biological target: KIX^ΔPCETsite (Phe612Ala/Asp622Ala/Arg624Ala/Lys667Glu quadruple KIX mutant) (Mus musculus, UniProt P45481, D622A/F612A/K667E/R624A); assay type: binding; details: 250 μM versus 17 μM
Sequence of KIX^ΔPCETsite (Phe612Ala/Asp622Ala/Arg624Ala/Lys667Glu quadruple KIX mutant) (P45481 586-672 F612A/D622A/R624A/K667E): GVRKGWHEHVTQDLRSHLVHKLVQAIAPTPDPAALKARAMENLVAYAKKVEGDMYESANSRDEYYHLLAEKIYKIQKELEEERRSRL

[3] = biological target: KIX domain from mouse CBP 586-672 (mouse) (UniProt P45481); assay: fluorescence polarisation
Sequence of KIX domain from mouse CBP 586-672 (mouse) (P45481 586-672): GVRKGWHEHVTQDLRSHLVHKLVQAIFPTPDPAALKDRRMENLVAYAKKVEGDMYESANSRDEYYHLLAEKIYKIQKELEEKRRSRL

[4] = biological target: KIX domain from mouse CBP 586-672 (mouse, UniProt P45481 586-672); assay: NMR titration
Sequence of KIX domain from mouse CBP 586-672 (P45481 586-672): as above

Sequence of KIX domain of CBP/p300 (mouse CBP 586–672) (P45481 586-672): as above

Ac-EDHADEAIHVLRSH-NH2 (N-terminus and C-terminus assumed) [E2A AD2–1 Leu397Ala]
decrease in affinity for the KIX domain relative to native E2A AD2–1 [1]: 6 fold

Ac-EDHLDEAIHVARSH-NH2 (N-terminus and C-terminus assumed) [E2A AD2–1 Leu404Ala]
decrease in affinity for the KIX domain relative to native E2A AD2–1 [1]: approximately 5 fold

Ac-EDHLDEAIHVLRSH-NH2 [E2A AD2–1]
decrease in affinity of KIX^ΔPCETsite mutant relative to native KIX [2]: 15 fold

Ac-EDHLDEAIHVLRSHAVGTAGDMHTLLP-NH2 [E2A AD2–1/2]
Kd [1]: 21 ± 3 µM

Ac-EDHLDEAIHVLRSHY-NH2 [E2A AD2–1 (C-terminal tyrosine)]
Kd [1]: 21 ± 5 µM

E2A AD2-1 Ala400Leu FITC-labelled synthetic mutant peptide (from UniProt P15923 394-407)
Kd [3]: 7.2 µM

E2A AD2-1 His402Ala FITC-labelled synthetic mutant peptide (from UniProt P15923 394-407)
Kd [3]: 13.5 µM

E2A AD2-1 Ile401Ala FITC-labelled synthetic mutant peptide (from UniProt P15923 394-407)
Kd [3]: 106 µM

E2A AD2-1 Leu397Ala FITC-labelled synthetic mutant peptide (from UniProt P15923 394-407)
Kd [3]: 102 µM

E2A AD2-1 Leu404Ala FITC-labelled synthetic mutant peptide (from UniProt P15923 394-407)
Kd [3]: 86 µM

EDHLDEAIHVLRSHAVGTAGDMHTLLP [Unfused recombinant E2A AD2-1/2 (E2A residues 394-420)]
binding result [4]: binds
